Experimental data: EPA's CvTdb concentration-time database

How the values were obtained:
Rat [1] = test: concentration in brain after dosing; details: 1.5 h; dosed: 2-Methyltetrahydrofuran; 40 mg/kg; iv; Male; Harlan Sprague Dawley
Rat [2] = test: concentration in brain after dosing; details: 0.2 h; dosed: 2-Methyltetrahydrofuran; 40 mg/kg; iv; Male; Harlan Sprague Dawley
Rat [3] = test: concentration in brain after dosing; details: 7 min; dosed: 2-Methyltetrahydrofuran; 40 mg/kg; iv; Male; Harlan Sprague Dawley
Rat [4] = test: concentration in brain after dosing; details: 0.5 h; dosed: 2-Methyltetrahydrofuran; 40 mg/kg; iv; Male; Harlan Sprague Dawley
Rat [5] = test: concentration in plasma after dosing; details: dosed: Fluorotelomer alcohol 8+2, 12 mg/kg, oral, Male, Harlan Sprague Dawley
Rat [6] = test: concentration in liver after dosing; details: 3 h; dosed: Fluorotelomer alcohol 8+2; 24 mg/kg; oral; Male; Harlan Sprague Dawley
Rat [7] = test: concentration in brain after dosing; details: 3 h; dosed: Fluorotelomer alcohol 8+2; 24 mg/kg; oral; Male; Harlan Sprague Dawley
Rat [8] = test: concentration in kidney after dosing; details: 12 h; dosed: Fluorotelomer alcohol 8+2; 80 mg/kg; oral; Female; Harlan Sprague Dawley
Rat [9] = test: concentration in kidney after dosing; details: 3 h; dosed: Fluorotelomer alcohol 8+2; 80 mg/kg; oral; Female; Harlan Sprague Dawley
Rat [10] = test: concentration in plasma after dosing; details: 1 h; dosed: Perfluorohexanoic Acid; 40 mg/kg; iv; Male; F344
Rat [11] = test: concentration in liver after dosing; details: 1 h; dosed: Perfluorohexanoic Acid; 80 mg/kg; oral; Female; Harlan Sprague Dawley
Rat [12] = test: concentration in brain after dosing; details: 1 h; dosed: Perfluorohexanoic Acid; 80 mg/kg; oral; Male; Harlan Sprague Dawley
Rat [13] = test: concentration in plasma after dosing; details: 1 h; dosed: Perfluorohexanoic Acid; 80 mg/kg; oral; Male; Harlan Sprague Dawley
Rat [14] = test: concentration in plasma after dosing; details: 0.5 h; dosed: Perfluorohexanoic Acid; 40 mg/kg; iv; Male; F344
Rat [15] = test: concentration in kidney after dosing; details: 12 h; dosed: Perfluorohexanoic Acid; 80 mg/kg; oral; Male; Harlan Sprague Dawley
Rat [16] = test: concentration in kidney after dosing; details: 0.5 h; dosed: Perfluorohexanoic Acid; 80 mg/kg; oral; Female; Harlan Sprague Dawley
Rat [17] = test: concentration in liver after dosing; details: 0.5 h; dosed: Perfluorohexanoic Acid; 80 mg/kg; oral; Female; Harlan Sprague Dawley
Rat [18] = test: concentration in kidney after dosing; details: 0.5 h; dosed: Perfluorohexanoic Acid; 80 mg/kg; oral; Male; Harlan Sprague Dawley
Rat [19] = test: concentration in kidney after dosing; details: 0.5 h; dosed: Perfluorohexanoic Acid; 80 mg/kg; oral; Male; Harlan Sprague Dawley; remark: listed apart in the source
Rat [20] = test: concentration in liver after dosing; details: 1 h; dosed: Perfluorohexanoic Acid; 80 mg/kg; oral; Male; Harlan Sprague Dawley
Rat [21] = test: concentration in kidney after dosing; details: 12 h; dosed: Perfluorohexanoic Acid; 80 mg/kg; oral; Male; Harlan Sprague Dawley; remark: listed apart in the source
human = test: concentration in expired air after dosing; details: dosed: trichloroethylene, 100 ppm, inhalation, duration: 4 hr, person
How it was run: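 A PubMed search, classifier screening and manual review identified published in vivo toxicokinetic studies, which together with two structured collections supplied concentration-versus-time and amount-versus-time points. Points were mostly digitised from plot screenshots with WebPlotDigitizer, otherwise copied from tables. Dose, route, subject details and medium were hand-curated from each paper, and sampling and analytical methods are those of the sources, often unreported.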

Rat [22] = test: concentration in kidney after dosing; details: 24 h; dosed: Perfluorooctane Sulfonate; 20 mg/kg; oral; Female; F344
Rat [23] = test: concentration in liver after dosing; details: 864 h; dosed: Perfluorooctane Sulfonate; 20 mg/kg; oral; Male; Harlan Sprague Dawley
Rat [24] = test: concentration in liver after dosing; details: 3360 h; dosed: Perfluorooctane Sulfonate; 20 mg/kg; oral; Male; Harlan Sprague Dawley
Rat [25] = test: concentration in liver after dosing; details: 6 h; dosed: Perfluorooctane Sulfonate; 20 mg/kg; oral; Male; Harlan Sprague Dawley
Rat [26] = test: concentration in kidney after dosing; details: 1848 h; dosed: Perfluorooctane Sulfonate; 20 mg/kg; oral; Male; Harlan Sprague Dawley
Rat [27] = test: concentration in liver after dosing; details: 24 h; dosed: Perfluorooctane Sulfonate; 2 mg/kg; oral; Female; Harlan Sprague Dawley
Rat [28] = test: concentration in kidney after dosing; details: 1848 h; dosed: Perfluorooctane Sulfonate; 2 mg/kg; oral; Female; Harlan Sprague Dawley
Rat [29] = test: concentration in liver after dosing; details: 6 h; dosed: Perfluorooctane Sulfonate; 20 mg/kg; oral; Female; F344
Rat [30] = test: concentration in brain after dosing; details: 6 h; dosed: Perfluorooctane Sulfonate; 20 mg/kg; oral; Male; Harlan Sprague Dawley
Rat [31] = test: concentration in plasma after dosing; details: 2 h; dosed: Gemfibrozil; 50 mg/kg; oral; Male; Sprague-Dawley
Rat [32] = test: concentration in plasma after dosing; details: 10 min; dosed: Gemfibrozil; 100 mg/kg; oral; Male; Sprague-Dawley
Rat [33] = test: concentration in plasma after dosing; details: 4 h; dosed: Gemfibrozil; 4.29 mg/kg; oral; Male; Sprague-Dawley
Rat [34] = test: concentration in plasma after dosing; details: 4 h; dosed: Gemfibrozil; 4.29 mg/kg; oral; Male; Sprague-Dawley; remark: listed apart in the source
Rat [35] = test: concentration in plasma after dosing; details: 10 min; dosed: Gemfibrozil; 4.29 mg/kg; oral; Male; Sprague-Dawley
Rat [36] = test: concentration in plasma after dosing; details: 5 min; dosed: Gemfibrozil; 100 mg/kg; oral; Male; Sprague-Dawley
Rat [37] = test: concentration in plasma after dosing; details: 0.5 h; dosed: Gemfibrozil; 4.29 mg/kg; oral; Male; Sprague-Dawley
Rat [38] = test: concentration in plasma after dosing; details: 0.25 h; dosed: Gemfibrozil; 100 mg/kg; oral; Male; Sprague-Dawley

## CC1CCCO1 (configuration not stated) [2-Methyltetrahydrofuran]
Rat [1]
  concentration in brain: 7510 ng/mL
Rat [2]
  concentration in brain: 25500 ng/mL
Rat [3]
  concentration in brain: 25400 ng/mL
Rat [4]
  concentration in brain: 15200 ng/mL

## O=C(O)CCC(F)(F)C(F)(F)C(F)(F)C(F)(F)C(F)(F)C(F)(F)C(F)(F)F [Fluorotelomer acid 7+3]
Rat [5]; 1 h
  concentration in plasma: 334 ng/mL
Rat [5]; 24 h
  concentration in plasma: 377 ng/mL
Rat [6]
  concentration in liver: 2680 ng/g
Rat [7]
  concentration in brain: 440 ng/g
Rat [8]
  concentration in kidney: 2750 ng/g
Rat [9]
  concentration in kidney: 5620 ng/g

## O=C(O)C(F)(F)C(F)(F)C(F)(F)C(F)(F)C(F)(F)F [Perfluorohexanoic Acid]
Rat [10]
  concentration in plasma: 3100 ng/mL
Rat [11]
  concentration in liver: 39700 ng/g
Rat [12]
  concentration in brain: 2670 ng/g
Rat [13]
  concentration in plasma: 152000 ng/mL
Rat [14]
  concentration in plasma: 4980 ng/mL
Rat [15]
  concentration in kidney: 1180 ng/g
Rat [16]
  concentration in kidney: 48100 ng/g
Rat [17]
  concentration in liver: 24900 ng/g
Rat [18]
  concentration in kidney: 69600 ng/g
Rat [19]
  concentration in kidney: 99400 ng/g
Rat [20]
  concentration in liver: 83600 ng/g
Rat [21]
  concentration in kidney: 1990 ng/g

## ClC=C(Cl)Cl [trichloroethylene]
human; 0.2144 h
  concentration in expired air: 4.28 ppm
human; 0.5331 h
  concentration in expired air: 2.8 ppm
human; 1.023 h
  concentration in expired air: 1.97 ppm
human; 2.042 h
  concentration in expired air: 1.38 ppm
human; 4.039 h
  concentration in expired air: 0.761 ppm
human; 5.983 h
  concentration in expired air: 0.736 ppm
human; 7.98 h
  concentration in expired air: 0.579 ppm
human; 10.1 h
  concentration in expired air: 0.488 ppm

## O=S(=O)([O-])C(F)(F)C(F)(F)C(F)(F)C(F)(F)C(F)(F)C(F)(F)C(F)(F)C(F)(F)F [Perfluorooctane Sulfonate]
Rat [22]
  concentration in kidney: 127000 ng/g
Rat [23]
  concentration in liver: 97500 ng/g
Rat [24]
  concentration in liver: 29800 ng/g
Rat [25]
  concentration in liver: 204000 ng/g
Rat [26]
  concentration in kidney: 4810 ng/g
Rat [27]
  concentration in liver: 20600 ng/g
Rat [28]
  concentration in kidney: 2750 ng/g
Rat [29]
  concentration in liver: 139000 ng/g
Rat [30]
  concentration in brain: 4810 ng/g

## Cc1ccc(C)c(OCCCC(C)(C)C(=O)O)c1 [Gemfibrozil]
Rat [31]
  concentration in plasma: 1970 ng/mL
Rat [32]
  concentration in plasma: 130000 ng/mL
Rat [33]
  concentration in plasma: 596 ng/mL
Rat [34]
  concentration in plasma: 238 ng/mL
Rat [35]
  concentration in plasma: 606 ng/mL
Rat [36]
  concentration in plasma: 1690 ng/mL
Rat [37]
  concentration in plasma: 424 ng/mL
Rat [38]
  concentration in plasma: 35700 ng/mL
